Assay [1] concerns NCI-H69. The assay is described as follows: Cytotoxicity measured using the drug resistant, P-glycoprotein (Pgp) expressing human small cell lung carcinoma cell line H69/LX4. Type of assay: functional, cell-based. An outline of the steps: (§1)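 H69/P (parental) or H69/LX4 (P-glycoprotein-overexpressing) human SCLC cells; compound added, then 5-6 days incubation; proliferation read with Alamar Blue.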

In assay [2] the test system is NCI-H69. Put plainly: Cytotoxicity measured using the H69 parental (H69/P) human small cell lung carcinoma cell line. Type of assay: functional, cell-based. In short, it runs like this:
as §1

Assay [3] deals with NCI-H69. Put plainly: Rf is the resistance factor and is the ratio of the IC50 on the resistant cell line over the IC50 on the parental H69/P cell line. Type of assay: functional, Homo sapiens. An outline of the steps:
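Resistance factor computed as IC50 in H69/LX4 (Pgp-overexpressing) divided by IC50 in H69/P. Both IC50s come from a 5-6 day Alamar Blue proliferation assay.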

As a reminder, the IC50 is the concentration at which inhibition is half-maximal. `CN(C)CCNC(=O)c1cccc2nc3ccc4cc([N+](=O)[O-])ccc4c3nc12`: the IC50 was 69 nM in the assay with NCI-H69 [1] and 49 nM with NCI-H69 [2]. Also, in the assay with NCI-H69 [3], the Rf was determined as 1.4.
The like results for `CC(C)Oc1cccc2c1ccc1nc3cccc(C(=O)NCCN(C)C)c3nc12` were, in that order, 874 nM, 420 nM and 2.1.
Turning to `COc1ccc2c(ccc3nc4cccc(C(=O)NCCN(C)C)c4nc32)c1OC`, the IC50 was 804 nM in the assay with NCI-H69 [1] and 436 nM in the assay on NCI-H69 [2]. For the same compound, in the assay with NCI-H69 [3], the Rf is 1.8.
`COc1cccc2c1ccc1nc3cccc(C(=O)NC(C)CN(C)C)c3nc12` (stereo unspecified): the 50% inhibitory concentration (IC50) in the assay with NCI-H69 [1] came to 44 nM; in the assay with NCI-H69 [2] it was 30 nM. In the assay on NCI-H69 [3], the Rf was 1.4.
For `COc1cccc2c1ccc1nc3ccc(N)c(C(=O)NCCN(C)C)c3nc12`, the figures for the IC50 in the assay on NCI-H69 [1] and in the assay on NCI-H69 [2] were 29 nM and 34 nM, respectively. Further, the Rf in the assay on NCI-H69 [3] stood at 0.85.
Turning to `CCOC(=O)COc1cccc2c1ccc1nc3cccc(C(=O)NCCN(C)C)c3nc12`, the IC50 in the assay on NCI-H69 [1] is 506 nM; with NCI-H69 [2], 587 nM. The Rf in the assay with NCI-H69 [3] is 0.9.
Turning to `COc1cccc2c1ccc1nc3cccc(C(=O)NC(C)(C)CN(C)C)c3nc12`, the IC50 was determined as 642 nM with NCI-H69 [1] and 435 nM in the assay with NCI-H69 [2]. Further, the Rf in the assay with NCI-H69 [3] was determined as 1.5.
For `CN(C)CCNC(=O)c1cccc2nc3ccc4c(OCCO)cccc4c3nc12`, the IC50 with NCI-H69 [1] came out at 235 nM; in the assay with NCI-H69 [2] it was 303 nM. The Rf with NCI-H69 [3] came out at 0.8.
On to `CCN(CC)CCNC(=O)c1cccc2nc3ccc4c(OC)cccc4c3nc12`, for which the IC50 in the assay on NCI-H69 [1] was found to be 1000 nM; in the assay with NCI-H69 [2] it was 412 nM. Also, the Rf in the assay on NCI-H69 [3] was 2.4.
`COc1cccc2c1ccc1nc3cccc(C(=O)NCC(CN(C)C)N(C)C)c3nc12` (stereo unspecified): the IC50 was 480 nM in the assay on NCI-H69 [1] and 126 nM in the assay on NCI-H69 [2]. Moreover, in the assay with NCI-H69 [3], the Rf is 3.8.
Take `COc1cccc2c1ccc1nc3ccc(O)c(C(=O)NCCN(C)C)c3nc12`: the IC50 in the assay on NCI-H69 [1] is 107 nM; with NCI-H69 [2], 103 nM. For the same compound, in the assay on NCI-H69 [3], the Rf amounted to 1.
The like results for `CN(C)CCNC(=O)c1cccc2nc3ccc4c(CO)cccc4c3nc12` were, in that order, 423 nM, 117 nM and 3.6.
Regarding `CN(C)CCNC(=O)c1cccc2nc3ccc4c(Cl)cccc4c3nc12`, the IC50 amounted to 159 nM with NCI-H69 [1] and 117 nM in the assay with NCI-H69 [2]. Also, the Rf with NCI-H69 [3] is recorded as 1.4.
As for `CN(C)CCNC(=O)c1cccc2nc3ccc4c(NCC#N)cccc4c3nc12`, the IC50 in the assay with NCI-H69 [1] was 155 nM; with NCI-H69 [2] it was 103 nM. Also, the Rf in the assay on NCI-H69 [3] turned out to be 1.5.
In the case of `CN(C)CCNC(=O)c1cccc2nc3ccc4c(C(=O)O)cccc4c3nc12`, the IC50 in the assay on NCI-H69 [1] and in the assay on NCI-H69 [2] was > 5000 nM in each case.
With `COc1cccc2c1ccc1nc3c(C)ccc(C(=O)NCCN(C)C)c3nc12`, the results for the concentration for half-maximal inhibition (IC50) with NCI-H69 [1] and in the assay with NCI-H69 [2] were 168 nM and 87 nM, respectively. The Rf in the assay with NCI-H69 [3] is on record as 1.9.
Turning to `COc1cccc2c1ccc1nc3cccc(C(=O)NC(CN(C)C)C(=O)O)c3nc12` (stereo unspecified), the IC50 is > 5000 nM in the assay on NCI-H69 [1] and 211 nM in the assay with NCI-H69 [2]. The Rf in the assay on NCI-H69 [3] was >23.
Turning to `CN(C)CCNC(=O)c1cccc2nc3ccc4c(S(C)(=O)=O)cccc4c3nc12`, the IC50 with NCI-H69 [1] was found to be 3810 nM; in the assay with NCI-H69 [2], 1360 nM. Also, the Rf with NCI-H69 [3] is reported as 2.8.
For `CN(C)CCNC(=O)c1cccc2nc3ccc4c(OCCN5CCOCC5)cccc4c3nc12`, the IC50 was 236 nM in the assay on NCI-H69 [1] and 99 nM in the assay on NCI-H69 [2]. Moreover, the Rf with NCI-H69 [3] is recorded as 2.4.
Take `COc1cccc2c1ccc1nc3cccc(C(=O)NCCN(CCO)CCO)c3nc12`: the figures for the IC50 in the assay with NCI-H69 [1] and in the assay on NCI-H69 [2] were 3380 nM and 614 nM, respectively. Further, the Rf with NCI-H69 [3] is listed as 5.5.
In the same order, the values of `COc1cccc2c1ccc1nc3cccc(C(=O)NC(Cc4ccccc4)CN(C)C)c3nc12` (stereo unspecified) are 513 nM, 478 nM and 1.1.
In the same order, the values of `COc1cccc2c1ccc1nc3cccc(C(=O)NC(CN(C)C)C(C)C)c3nc12` (stereo unspecified) are 25 nM, 35 nM and 0.7.
For the compound `CN(C)CCNC(=O)c1cccc2nc3ccc4ccc(O)cc4c3nc12`, the figures for the IC50 with NCI-H69 [1] and in the assay with NCI-H69 [2] were 282 nM and 86 nM, respectively. Moreover, the Rf in the assay with NCI-H69 [3] was found to be 3.3.
In the case of `COc1cccc2c1ccc1nc3cccc(C(=O)N[C@@H](CN(C)C)[C@H](C)O)c3nc12`, the half-inhibitory concentration (IC50) with NCI-H69 [1] and in the assay with NCI-H69 [2] was 19 nM each time. Moreover, the Rf in the assay with NCI-H69 [3] is reported as 1.
Regarding `C#CCOc1cccc2c1ccc1nc3cccc(C(=O)NCCN(C)C)c3nc12`, the IC50 in the assay with NCI-H69 [1] stood at 61 nM; in the assay on NCI-H69 [2], 40 nM. Also, the Rf in the assay on NCI-H69 [3] is recorded as 1.5.
On to `COc1cccc2c1ccc1nc3cccc(C(=O)N[C@@H](CN(C)C)C(C)C)c3nc12`, for which the IC50 with NCI-H69 [1] worked out at 20 nM; in the assay on NCI-H69 [2], 21 nM. Also, the Rf in the assay on NCI-H69 [3] stood at 1.
Consider `CN(C)CCNC(=O)c1cccc2nc3ccc4c(N(C)C)cccc4c3nc12`, for which the IC50 was determined as 925 nM with NCI-H69 [1] and 778 nM with NCI-H69 [2]. Also, in the assay on NCI-H69 [3], the Rf amounted to 1.2.
As for `CN(C)CCNC(=O)c1cccc2nc3ccc4c(OCC(=O)O)cccc4c3nc12`, the IC50 was > 5000 nM in the assay on NCI-H69 [1] and 3840 nM with NCI-H69 [2]. The Rf with NCI-H69 [3] is >1.3.
Take `COc1cccc2c1ccc1nc3cccc(C(=O)NCCN4CCCC4)c3nc12`: the IC50 in the assay on NCI-H69 [1] amounted to 77 nM; with NCI-H69 [2] it was 40 nM. Moreover, the Rf with NCI-H69 [3] was determined as 1.9.
In the case of `COc1ccc2ccc3nc4cccc(C(=O)NCCN(C)C)c4nc3c2c1`, the values for the IC50 in the assay with NCI-H69 [1] and in the assay with NCI-H69 [2] were 112 nM and 110 nM, respectively. The Rf in the assay on NCI-H69 [3] turned out to be 1.
In the same order, the values of `CNS(=O)(=O)c1cccc2c1ccc1nc3cccc(C(=O)NCCN(C)C)c3nc12` are > 5000 nM, 638 nM and >7.8.
For `CSc1cccc2c1ccc1nc3cccc(C(=O)NCCN(C)C)c3nc12`, the IC50 in the assay with NCI-H69 [1] was found to be 94 nM; with NCI-H69 [2], 121 nM. Also, the Rf with NCI-H69 [3] is listed as 0.8.
For `COc1cccc2c1ccc1nc3cccc(C(=O)NCCN4CCOCC4)c3nc12`, the half-maximal inhibitory concentration (IC50) in the assay with NCI-H69 [1] turned out to be 1000 nM; in the assay on NCI-H69 [2], 597 nM. Moreover, the Rf with NCI-H69 [3] was 1.7.
As to `CCC(CN(C)C)NC(=O)c1cccc2nc3ccc4c(OC)cccc4c3nc12` (stereo unspecified), the IC50 in the assay on NCI-H69 [1] is 118 nM; in the assay on NCI-H69 [2] it was 107 nM. For the same compound, the Rf with NCI-H69 [3] was found to be 1.1.
On to `COC(=O)c1cccc2c1ccc1nc3cccc(C(=O)NCCN(C)C)c3nc12`, for which the 50% inhibitory concentration (IC50) in the assay with NCI-H69 [1] came to 91 nM; in the assay on NCI-H69 [2], 103 nM. Also, the Rf in the assay with NCI-H69 [3] came to 0.9.
Consider `CC(=O)COc1cccc2c1ccc1nc3cccc(C(=O)NCCN(C)C)c3nc12`, for which the IC50 with NCI-H69 [1] was 138 nM; in the assay on NCI-H69 [2] it was 45 nM. Moreover, the Rf in the assay on NCI-H69 [3] worked out at 3.1.
The like results for `CN(C)CCNC(=O)c1cccc2nc3ccc4c(N(S(C)(=O)=O)S(C)(=O)=O)cccc4c3nc12` were, in that order, > 5000 nM, 2140 nM and >2.3.
For the compound `COc1cccc2c1ccc1nc3cccc(C(=O)N[C@@H](C)CN(C)C)c3nc12`, the IC50 was 121 nM in the assay on NCI-H69 [1] and 96 nM in the assay on NCI-H69 [2]. Further, in the assay on NCI-H69 [3], the Rf is 1.3.
The like results for `COc1cccc2c1ccc1nc3cccc(C(=O)NCC(O)CN)c3nc12` (stereo unspecified) were, in that order, > 5000 nM, 515 nM and >9.7.

Values taken from ChEMBL document CHEMBL1135980, “Novel angular benzophenazines: dual topoisomerase I and topoisomerase II inhibitors as potential anticancer agents” (J Med Chem, 2002).
